Results published in ChEMBL document CHEMBL1149189, “In vitro antimalarial activity of a series of cationic 2,2'-bipyridyl- and 1,10-phenanthrolineplatinum(II) benzoylthiourea complexes” (J Med Chem, 2004).
Where a name gives a salt, the structure may show the parent alone.

Tests used:
Ferriprotoporphyrin IX [1] = test system: Ferriprotoporphyrin IX
Ferriprotoporphyrin IX [2] = test system: Ferriprotoporphyrin IX; remark: listed apart in the source
CHO = experiment: In vitro cytotoxicity against CHO cells was determined using MTT colorimetric assay; format: functional, cell-based; settings: Cricetulus griseus
Summary of the method: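 Chinese hamster ovary cells; MTT colorimetric read-out. Compounds dissolved as 2 mg/mL stocks in water, then diluted in medium as six serial 10-fold dilutions, final 100 µg/mL to 1 ng/mL. Emetine dihydrochloride as positive control. IC50 from nonlinear dose–response curve fitting; mean ± standard deviation of two independent experiments, each in triplicate.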

Row | Log K (Ferriprotoporphyrin IX [1]) | Log K (Ferriprotoporphyrin IX [2]) | Structure (SMILES) | further results
1 | – | No association | O=C(NC(=S)N(CCO)CCO)c1ccccc1 | –
2 | 1.93 | – | CCN(CC)CCN(CCN(CC)CC)C(=S)NC(=O)c1ccccc1 | –
3 | 2.88 | – | O=[N+]([O-])c1cc2cccnc2c2ncccc12 | –
4 | – | No association | c1ccc(-c2ccccn2)nc1 | –
5 | – | No association | Cc1ccnc(-c2cc(C)ccn2)c1 | –

More lines, now with the values behind:

Row | Structure (SMILES) | Log K (Ferriprotoporphyrin IX [1]) | Log K (Ferriprotoporphyrin IX [2]) | further results
6 | Clc1cc2cccnc2c2ncccc12 | 3.01 | – | –
7 | Cc1cc2cccnc2c2ncccc12 | 2.93 | – | –
8 | Cc1cnc2c(ccc3c(C)c(C)cnc32)c1C | 3.32 | – | –
9 | CC[C@H]1CN2CCc3cc(OC)c(OC)cc3[C@@H]2C[C@@H]1C[C@H]1NCCc2cc(OC)c(OC)cc21 [EMETINE HYDROCHLORIDE] | – | – | IC50 (CHO): 0.139 µM
10 | Cc1ccnc2c1ccc1cccnc12 | 3.22 | – | –
